According to ChEMBL document CHEMBL1127816, “Synthesis and antiestrogenic activity of diaryl thioether derivatives” (1994):
Active and inactive are the calls of the source. The rule behind the calls is not given here.

Legend:
[1] = Compound was tested for percent inhibition of the Estradiol (E2) induced cell proliferation; design: concentration or dose not given beside the values
[2] = biological target: T1, Estrogen receptor (Rattus norvegicus) (UniProt P06211+Q62986); test: Relative binding affinity (RBA) on estrogen receptor was measured by in vitro using cytosol from the immature rat uterus; format: protein assay
Method in brief: (§1)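 Competitive displacement of [3H]estradiol from estrogen receptor. Incubation was 3 h at 25 °C. Nonspecific binding was defined with 1000 nM unlabeled estradiol. RBA = 100 × IC50(estradiol)/IC50(compound), with estradiol set at 100%.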

[3] = biological target: T2, Estrogen receptor (Homo sapiens) (UniProt Q92731+P03372); test: Ability to inhibit E2-induced proliferation of ZR-75-1 cells at a dose of 1 uM; format: functional, cell-based
Method in brief: (§2)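 ZR-75-1 cells (passages 90-96, kept in phenol-red-free RPMI-1640 with 10 nM E2) were plated at 10 000 cells/dish in SD medium (5% dextran-charcoal FBS, insulin) and allowed to adhere for 3 days. They were then treated for 9 days at 37 °C with compound (1 uM, ethanol vehicle 0.1%) plus E2 0.1 nM, with medium changed every 2-3 days. Read-out was DNA content. % inhibition = 100 − [(D−B)/(C−A)]×100. Done in triplicate.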

[4] = biological target: T2, Estrogen receptor (Homo sapiens); test: Ability to stimulate the basal cell proliferation of ZR-75-1 cells at a dose of 1 uM; format: functional, cell-based
Method in brief: (§3)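 ZR-75-1 cells were plated at 10 000 cells/dish in phenol-red-free SD medium (5% dextran-charcoal FBS) and allowed to adhere for 3 days. Compound was added at 1 uM without E2 (controls received 0.1% ethanol). Cells were incubated for 9 days at 37 °C with medium renewed every 2-3 days. Basal proliferation was read as DNA content (ng/dish). Done in triplicate.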

[5] = biological target: T1, Estrogen receptor (Rattus norvegicus); test: Relative binding affinity (RBA) on estrogen receptor was measured by in vitro using cytosol from the immature rat uterus; N means no binding observed; format: protein assay
Method in brief: as §1

[6] = Antiestrogenic activity against Estradiol (E2) induced cell proliferation; design: concentration or dose not given beside the values
ZR-75-1 [7] = test: (§4) Inhibition of E2-induced proliferation of ZR-75-1 cells at 1 uM; format: functional, Homo sapiens
Method in brief: as §2

ZR-75-1 [8] = test: as §4; format: functional, Homo sapiens; remark: listed apart in the source
Method in brief: as §2

ZR-75-1 [9] = test: Stimulation of basal cell proliferation of ZR-75-1 cells at 1 uM; format: functional, Homo sapiens
Method in brief: as §3

[10] = Percent inhibition of Estradiol (E2) induced cell proliferation; design: scale not given: the % may be the effect or the level left

| Activity [1] [%] | RBA [2] [%] | DNA content per dish (cell proliferation) ((ng of DNA) dish-1) [3] | Binding ((ng of DNA) dish-1) [4] | relative binding affinity (RBA) [5] | Activity [6] [%] | Activity [10] [%] | SMILES | Binding (ZR-75-1 [7]) | Binding (ZR-75-1 [8]) | Binding (ZR-75-1 [9]) |
| --- | --- | --- | --- | --- | --- | --- | --- | --- | --- | --- |
| 42 | 0.02 | 2230 | 1540 | – | – | – | OCCCCCCCCCCCSC(Cc1ccc(O)cc1)c1ccc(O)cc1 (stereo not drawn) | – | – | – |
| 44 | 0.01 | 2070 | 1410 | – | – | – | CCCCN(C)C(=O)CCCCCCCSC(Cc1ccc(O)cc1)c1ccc(O)cc1 (stereo not drawn) | – | – | – |
| – | – | 1100 | 725 | inactive | 41 | – | COc1ccc(C(Cc2ccc(OCc3ccccc3)cc2)SCCCCCCCCCCCO)cc1 (stereo not drawn) | – | – | – |
| – | – | 1020 | 789 | inactive | 64 | – | CCCCN(C)C(=O)CCSC(Cc1ccc(OCc2ccccc2)cc1)c1ccc(OC)cc1 (stereo not drawn) | – | – | – |
| 80 | 0.01 | 1390 | 1150 | – | – | – | CCCCN(C)C(=O)CCCCCCCCCCSC(Cc1ccc(O)cc1)c1ccc(O)cc1 (stereo not drawn) | – | – | – |
| 40 | 0.01 | 2600 | 1890 | – | – | – | CCCCN(C)C(=O)CCSC(Cc1ccc(O)cc1)c1ccc(O)cc1 (stereo not drawn) | – | – | – |
| – | – | 1120 | 749 | – | 42 | – | CCCCN(C)C(=O)CCCCCCCCCCSC(Cc1ccc(OCc2ccccc2)cc1)c1ccc(OC)cc1 (stereo not drawn) | – | – | – |
| 94 | 1.2 | – | – | – | 103 | – | CCCCN(C)C(=O)CCCCCCCCCCC1Cc2cc(O)ccc2[C@H]2CC[C@]3(C)[C@@H](O)[C@H](Cl)C[C@H]3[C@H]12 (stereo partly drawn) | 1403 (ng of DNA) dish-1 | 662 (ng of DNA) dish-1 | 679 (ng of DNA) dish-1 |
| – | – | 1350 | 800 | inactive | 13 | – | CCCCN(C)C(=O)CCCCCCCCCCCSC(Cc1ccc(OC)cc1)c1ccc(OC)cc1 (stereo not drawn) | – | – | – |
| – | 0.01 | 2050 | 1440 | – | – | 49 | CCCCN(C)C(=O)CCCCCSC(Cc1ccc(O)cc1)c1ccc(O)cc1 (stereo not drawn) | – | – | – |
| – | 0.01 | 902 | 684 | – | 66 | – | CCCCN(C)C(=O)CCSC(Cc1ccc(O)cc1)c1ccc(OC)cc1 (stereo not drawn) | – | – | – |
| – | – | 1090 | 807 | inactive | 55 | – | CCCCN(C)C(=O)CCCCCCCCCCCSC(Cc1ccc(O)cc1)c1ccc(OC)cc1 (stereo not drawn) | – | – | – |
| – | – | 1070 | 791 | inactive | 56 | – | CCCCN(C)C(=O)CCCCCCCSC(Cc1ccc(OCc2ccccc2)cc1)c1ccc(OC)cc1 (stereo not drawn) | – | – | – |
| – | – | 1320 | 733 | inactive | 8 | – | CCCCN(C)C(=O)CCCCCCCCCCSC(Cc1ccc(O)cc1)c1ccc(OC)cc1 (stereo not drawn) | – | – | – |
| – | – | 1150 | 746 | inactive | 36 | – | CCCCN(C)C(=O)CCCCCCCSC(Cc1ccc(OC)cc1)c1ccc(OC)cc1 (stereo not drawn) | – | – | – |
| – | 0.05 | 915 | 698 | – | 66 | – | CCCCN(C)C(=O)CCCCCCCSC(Cc1ccc(O)cc1)c1ccc(OC)cc1 (stereo not drawn) | – | – | – |
| 31 | 0.02 | 1280 | 839 | – | – | – | COc1ccc(C(Cc2ccc(O)cc2)SCCCCCCCCCCCO)cc1 (stereo not drawn) | – | – | – |
| – | – | 1010 | 741 | inactive | 57 | – | CCCCN(C)C(=O)CCSC(Cc1ccc(OC)cc1)c1ccc(OC)cc1 (stereo not drawn) | – | – | – |
